In ChEMBL document CHEMBL1148398, “Design, synthesis, and biological evaluation of thio-containing compounds with serum HDL-cholesterol-elevating properties” (2004):

How the values were obtained:
[1] = system: Rattus norvegicus; assay: Effect of compound on high-density lipoprotein cholesterol levels in 6th group of normal chow-fed male rats after a dose of 50 mg/kg/day; format: functional, organism-based
[2] = system: Cricetinae gen. sp.; assay: Effect of compound on low-density lipoprotein cholesterol levels in 2nd group of cholesterol-fed male hamsters at 10 mg/kg/day after 14 days of treatment; details: Mesocricetus auratus
[3] = system: Rattus norvegicus; assay: Effect of compound on alanine aminotransferase (ALT) levels in 7th group of normal chow-fed male rats after a dose of 100 mg/kg/day; format: functional, organism-based
In short: (§1)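 Male Sprague–Dawley CD rats (60–80 g) on standard chow under a reversed 12 h light/dark cycle. Compound was suspended in 1.3% Tween 80/0.25% CMC and given as a single daily oral gavage dose for 4 days. Rats were fasted overnight and killed 24 h after the last dose. Serum ALT, AST, ALKP and LDH were read on a clinical analyzer. Weight gain was start versus end weight. Mean ± SEM, n = 6.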

[4] = system: Rattus norvegicus; assay: Effect of compound on alanine aminotransferase (ALT) levels in 5th group of normal chow-fed male rats after a dose of 20 mg/kg/day; format: functional, organism-based; in short: as §1
[5] = system: Cricetinae gen. sp.; assay: Effect of compound on low-density lipoprotein cholesterol levels in 3rd group of cholesterol-fed male hamsters at 30 mg/kg/day after 14 days of treatment; details: Mesocricetus auratus
[6] = Effect on serum lipids in 4th group of cholesterol-fed male hamsters at 100 mg/kg/day after 14 days of treatment was evaluated as ratio of total cholesterol levels to high-density lipoprotein cholesterol levels; format: functional
In short: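 Male Syrian Golden hamsters on chow plus 0.25% cholesterol, 2 weeks before and during dosing. Oral gavage for 14 days in 2% Tween 80/saline. Fasted 4 h before sacrifice. Serum total cholesterol measured enzymatically; HDL-C from cholesterol in FPLC lipoprotein fractions; TC/HDL-C ratio calculated. Six per group, mean ± SEM.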

[7] = system: Cricetinae gen. sp.; assay: Effect of compound on total plasma cholesterol levels in 3rd group of cholesterol-fed male hamsters at 30 mg/kg/day after 14 days of treatment; details: Mesocricetus auratus
[8] = system: Rattus norvegicus; assay: Effect of compound on thyroxine levels in 7th group of normal chow-fed male rats after a dose of 100 mg/kg/day; format: functional, organism-based
In short: (§2)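 Male Sprague–Dawley CD rats, 60–80 g, on standard chow with reverse 12 h light/dark cycle. One oral gavage dose daily for 4 days, suspended in 1.3% Tween 80 and 0.25% CMC. Fasted overnight; sacrificed 24 h after the last dose. Serum TC on clinical analyzer, lipoproteins by FPLC with cholesterol per fraction, T4 on analyzer. Mean ± SEM, six rats per group.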

[9] = system: Rattus norvegicus; assay: Effect of compound on total plasma cholesterol levels in 4th group of normal chow-fed male rats after a dose of 10 mg/kg/day; format: functional, organism-based
In short: (§3)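 Male Sprague–Dawley CD rats (60–80 g) on Purina 5001 chow with a reverse 12 h light/dark cycle. Dosed once daily by oral gavage for 4 days, suspended in 1.3% Tween 80 / 0.25% CMC. Fasted overnight and bled 24 h after the last dose. Serum TC and glycerol-blanked TG measured enzymatically; VLDL-C by FPLC fractionation with cholesterol assay. n=6, mean ± SEM.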

[10] = system: Rattus norvegicus; assay: Effect of compound on serum high-density lipoprotein cholesterol concentration in chow-fed male rats at a dose of 50 mg/kg/day; format: functional, organism-based
In short: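 Separate dose-response study in male Sprague–Dawley CD rats, 60–80 g, on chow. Oral gavage once daily for 4 days in 1.3% Tween 80 / 0.25% CMC; fasted overnight, bled 24 h after last dose. Apo-A1 by ELISA with rabbit anti-rat primary, alkaline phosphatase-conjugated anti-rabbit IgG and p-nitrophenyl phosphate substrate. HDL-C by FPLC fractionation. Mean ± SEM, six per group.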

[11] = system: Rattus norvegicus; assay: Effect of compound on alkaline phosphatase (ALKP) levels in 4th group of normal chow-fed male rats after a dose of 10 mg/kg/day; format: functional, organism-based; in short: as §1
[12] = system: Cricetinae gen. sp.; assay: Effect of compound on total plasma cholesterol levels in 2nd group of cholesterol-fed male hamsters at 10 mg/kg/day after 14 days of treatment; details: Mesocricetus auratus
[13] = system: Cricetinae gen. sp.; assay: Effect of compound on high-density lipoprotein cholesterol levels in 3rd group of cholesterol-fed male hamsters at 30 mg/kg/day after 14 days of treatment; format: functional, organism-based
[14] = system: Rattus norvegicus; assay: Effect of compound on low-density lipoprotein cholesterol levels in 6th group of normal chow-fed male rats after a dose of 50 mg/kg/day; format: functional, organism-based; in short: as §2
[15] = system: Cricetinae gen. sp.; assay: Percent change in total plasma cholesterol following oral administration of compound in hypercholesterolemic hamsters at 100 mg/kg/day for 14 days; format: functional
In short: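 Male Syrian Golden hamsters pre-fed chow plus 0.25% cholesterol for 2 weeks and kept on it. Dosed 100 mg/kg/day by oral gavage in 2% Tween 80/saline for 14 days. Serum total cholesterol and glycerol-blanked triglycerides read enzymatically; lipoproteins separated by FPLC with cholesterol measured in each fraction. % change versus vehicle controls; six per group, p < 0.05.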

[16] = system: Rattus norvegicus; assay: Effect of compound on relative liver weight in 2nd group of normal chow-fed male rats after a dose of 2 mg/kg/day; format: functional
In short: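 Chow-fed male Sprague–Dawley CD rats, 60–80 g, dosed by oral gavage once daily for 4 days in 1.3% Tween 80/0.25% CMC. Fasted overnight and sacrificed 24 h after the last dose. Liver weight expressed as % of body weight at termination. Six per group, mean ± SEM.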

[17] = system: Cricetinae gen. sp.; assay: Effect of compound on alanine aminotransferase (ALT) levels in 2nd group of cholesterol-fed male hamsters at 10 mg/kg/day after 14 days of treatment; details: Mesocricetus auratus
[18] = system: Rattus norvegicus; assay: Effect of compound on aspartate aminotransferase (AST) levels in 7th group of normal chow-fed male rats after a dose of 100 mg/kg/day; format: functional, organism-based; in short: as §1
[19] = system: Mesocricetus auratus; assay: Effect of compound on alanine aminotransferase (ALT) levels in 3rd group of cholesterol-fed male hamsters at 30 mg/kg/day after 14 days of treatment
[20] = system: Cricetinae gen. sp.; assay: Effect of compound on triglycerides level in 1st group of cholesterol-fed male hamsters at 3 mg/kg/day after 14 days of treatment; details: Mesocricetus auratus
[21] = system: Rattus norvegicus; assay: Effect of compound on triglycerides level in 3rd group of normal chow-fed male rats after a dose of 5 mg/kg/day; format: functional, organism-based; in short: as §3
[22] = system: Cricetinae gen. sp.; assay: Effect of compound on very low-density lipoprotein cholesterol levels in 1st group of cholesterol-fed male hamsters at 3 mg/kg/day after 14 days of treatment; details: Mesocricetus auratus
[23] = system: Cricetinae gen. sp.; assay: Effect of compound on alkaline phosphatase (ALKP) levels in 4th group of cholesterol-fed male hamsters at 100 mg/kg/day after 14 days of treatment; details: Mesocricetus auratus

CCN1CC(=O)N(c2cc(Cl)ccc2C)C1=S
Serum level [1]: 61 mg/dL
Serum level [2]: 136 mg/dL
Level [3]: 67 U l-1
Level [4]: 78 U l-1
Serum level [5]: 125 mg/dL
Ratio [6]: 1.95
Serum level [7]: 372 mg/dL
Serum level [8]: 3.4 µg/dL
Serum level [9]: 85 mg/dL
Serum level [10]: 87.3 mg/dL
Level [11]: 327 U l-1
Serum level [12]: 370 mg/dL
Serum level [13]: 156 mg/dL
Serum level [14]: 7.1 mg/dL
Change [15]: -3.3%
Relative liver weight [16]: 3.9%
Level [17]: 134 U l-1
Level [18]: 214 U l-1
Level [19]: 112 U l-1
Serum level [20]: 431 mg/dL
Serum level [21]: 18 mg/dL
Serum level [22]: 115 mg/dL
Level [23]: 136 U l-1
